pIC50: −log10 of the molar value. Active and inactive are the calls of the source. No cut-off for these calls is given here.
What was measured:
Mus musculus [1] = test: Pro-cognitive activity in C57Bl6 mouse assessed as attenuation of long-term memory deficit by measuring increase in exploration time for novel juvenile at 25 nmol/uL, icv measured after 48 hrs by novel object recognition test; format: functional, organism-based
Procedure, shortened: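 Male adult C57Bl6 mice (8–9 weeks), lateral-ventricle cannula implanted 7 days earlier. Social recognition: 10-min habituation to arena with two empty cups; 24 h later 10-min acquisition with an unfamiliar juvenile (3–4 weeks) under one wire cup. Immediately after, 5 µL i.c.v. infusion at 1 µL/min. Retention at 48 h with familiar and novel juvenile; percentage time exploring each cup (snout-to-cup contact).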

[2] = target: Carbonic anhydrase 12 (Homo sapiens) (UniProt O43570); test: Binding affinity to human CA12 by phenol red dye based stopped flow CO2 hydration assay; settings: filed as activator
Carbonic anhydrase 12 (Homo sapiens), sequence (O43570 whole entry, canonical isoform): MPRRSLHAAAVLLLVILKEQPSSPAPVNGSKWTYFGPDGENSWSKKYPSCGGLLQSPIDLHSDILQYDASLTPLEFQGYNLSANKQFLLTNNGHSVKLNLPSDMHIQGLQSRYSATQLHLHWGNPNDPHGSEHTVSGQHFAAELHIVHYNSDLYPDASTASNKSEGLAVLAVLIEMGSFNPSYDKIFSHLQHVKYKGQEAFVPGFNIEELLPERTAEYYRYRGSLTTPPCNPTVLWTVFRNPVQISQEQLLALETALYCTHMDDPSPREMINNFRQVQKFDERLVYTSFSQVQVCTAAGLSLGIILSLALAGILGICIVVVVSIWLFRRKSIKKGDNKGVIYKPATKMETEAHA
Procedure, shortened: (§1)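 Purified recombinant human CA isoforms. CA-catalysed CO2 hydration was followed by stopped-flow with phenol red at 557 nm, taking initial rates over 10–100 s from at least six traces of the first 5–10% of reaction. Uncatalysed rates were subtracted. Activator stocks were 0.1 mM in deionised water, diluted down to 0.1 nM in assay buffer. K_A came from non-linear least-squares Michaelis–Menten fitting.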

[3] = target: T1, Amine oxidase [flavin-containing] B (Homo sapiens, UniProt P27338)
T1 sequence (P27338 whole entry): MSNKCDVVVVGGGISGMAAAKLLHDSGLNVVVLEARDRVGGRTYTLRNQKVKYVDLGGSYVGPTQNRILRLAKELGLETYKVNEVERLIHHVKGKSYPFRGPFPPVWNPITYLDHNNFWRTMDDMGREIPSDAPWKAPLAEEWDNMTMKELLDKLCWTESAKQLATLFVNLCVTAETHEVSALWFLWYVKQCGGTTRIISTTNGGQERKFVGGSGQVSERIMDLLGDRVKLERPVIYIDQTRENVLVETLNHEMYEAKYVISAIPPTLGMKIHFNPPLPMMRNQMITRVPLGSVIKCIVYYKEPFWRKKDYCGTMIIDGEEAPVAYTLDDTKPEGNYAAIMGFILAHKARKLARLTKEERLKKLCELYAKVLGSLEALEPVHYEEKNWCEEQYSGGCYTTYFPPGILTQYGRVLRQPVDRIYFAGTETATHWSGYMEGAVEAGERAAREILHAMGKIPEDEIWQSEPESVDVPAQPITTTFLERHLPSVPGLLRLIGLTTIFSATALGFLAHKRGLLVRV

Mus musculus [4] = test: Pro-cognitive activity in C57Bl6 mouse assessed as attenuation of long-term memory deficit by measuring increase in exploration time for novel object at 50 nmol/uL, icv measured after 24 hrs by novel object recognition test; format: functional, organism-based
Procedure, shortened: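 Male adult C57Bl6 mice (8–9 weeks), lateral-ventricle cannula implanted one week before. 10-min habituation to empty open-field arena; 24 h later, 5-min acquisition with two identical objects, followed immediately by 5 µL i.c.v. infusion at 1 µL/min. 5-min retention test 24 h after acquisition with one familiar and one novel object; percentage exploration time per object, two-way ANOVA with Bonferroni.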

[5] = target: Carbonic anhydrase 1 (Homo sapiens) (UniProt P00915); test: Binding affinity to human CA1 by phenol red dye based stopped flow CO2 hydration assay; settings: filed as activator; procedure, shortened: as §1
Carbonic anhydrase 1 (Homo sapiens), sequence (P00915 2-261 limits assumed): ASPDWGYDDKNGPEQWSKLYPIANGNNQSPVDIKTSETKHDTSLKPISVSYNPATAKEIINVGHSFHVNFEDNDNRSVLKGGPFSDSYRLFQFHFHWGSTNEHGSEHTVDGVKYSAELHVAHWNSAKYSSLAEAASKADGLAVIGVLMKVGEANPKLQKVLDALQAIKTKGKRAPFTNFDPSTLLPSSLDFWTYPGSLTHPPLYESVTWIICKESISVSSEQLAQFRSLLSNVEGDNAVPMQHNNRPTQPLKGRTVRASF

Ka [2]: 43.3 µM
pIC50 [3]: 4.24
Ka [5]: 11.8 µM
SMILES: CC(N)CSc1ccccc1 (stereo not given)
Activity (Mus musculus [1]): inactive
Activity (Mus musculus [4]): Active
